From ChEMBL document CHEMBL1121929, “[(3-aryl-1,2-benzisoxazol-6-yl)oxy]acetic acids. A new diuretic series” (1982)

system: Mus musculus; experiment: The diuretic activity was measured after oral administration in saline loaded mice at 64 mg/kg after 5 hr; type: functional, Urine
Method in brief: (§1)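 Mice were dosed orally with drug in 1% saline at 10 mL/kg, at 4 or 64 mg/kg, alongside a vehicle control. There were 10 mice per group, housed 5 per metabolic cage. Pooled urine was analysed for sodium by flame photometry and expressed as mean mequiv/kg/5 h.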

| Compound | Oral diuretic activity |
| --- | --- |
| O=C(O)COc1ccc2c(-c3ccccc3)noc2c1Cl | 1.7 m equiv [Na+] 5hr-1kg-1 |
| O=C(O)COc1ccc2c(-c3cc(F)ccc3F)noc2c1Cl | 8.3 m equiv [Na+] 5hr-1kg-1 |
| Cc1cccc(-c2noc3c(Cl)c(OCC(=O)O)ccc23)c1C | 0.02 m equiv [Na+] 5hr-1kg-1 |
| O=C(O)COc1ccc2c(-c3ccoc3)noc2c1Cl | 2.1 m equiv [Na+] 5hr-1kg-1 |
| Cc1ccc(-c2noc3c(Cl)c(OCC(=O)O)ccc23)o1 | 1.5 m equiv [Na+] 5hr-1kg-1 |
| O=C(O)COc1ccc2c(-c3ccco3)noc2c1Cl | 0.6 m equiv [Na+] 5hr-1kg-1 |
| O=C(O)COc1ccc2c(-c3ccc4ccccc4c3)noc2c1Cl | 1.1 m equiv [Na+] 5hr-1kg-1 |
| O=C(O)COc1ccc(-c2noc3ccccc23)c(Cl)c1Cl | 1.49 m equiv [Na+] 5hr-1kg-1 |
| O=C(O)COc1ccc2c(-c3ccc(Cl)c(Cl)c3)noc2c1Cl | 0.1 m equiv [Na+] 5hr-1kg-1 |
| CCOC(=O)COc1ccc2c(-c3ccccc3F)noc2c1Cl | 1.48 m equiv [Na+] 5hr-1kg-1 |
| O=C(O)COc1ccc2c(-c3ccccc3Cl)noc2c1Cl | 9.1 m equiv [Na+] 5hr-1kg-1 |
| O=C(O)COc1ccc2c(-c3ccccc3F)noc2c1I | 3.41 m equiv [Na+] 5hr-1kg-1 |
| O=C(O)COc1ccc2c(-c3ccc(Cl)cc3F)noc2c1Cl | 1.4 m equiv [Na+] 5hr-1kg-1 |
| O=C(O)COc1ccc2c(-c3cccc(F)c3F)noc2c1Cl | 5.8 m equiv [Na+] 5hr-1kg-1 |
| O=C(O)COc1c(Cl)cc2c(-c3ccccc3F)noc2c1Cl | 0.41 m equiv [Na+] 5hr-1kg-1 |
| O=C(O)COc1c(Cl)c(Cl)c2c(-c3ccccc3F)noc2c1Cl | 1.65 m equiv [Na+] 5hr-1kg-1 |
| O=C(O)COc1ccc2c(-c3ccccc3F)noc2c1 | 2.89 m equiv [Na+] 5hr-1kg-1 |
| Cc1ccc(-c2noc3c(Cl)c(OCC(=O)O)ccc23)s1 | 0.5 m equiv [Na+] 5hr-1kg-1 |
| Cc1ccsc1-c1noc2c(Cl)c(OCC(=O)O)ccc12 | 0.7 m equiv [Na+] 5hr-1kg-1 |
| O=C(O)COc1cc2onc(-c3ccccc3F)c2cc1Br | 0.28 m equiv [Na+] 5hr-1kg-1 |

system: Mus musculus; experiment: The diuretic activity was measured after oral administration in saline loaded mice at 4 mg/kg after 5 hr; type: functional, Urine; method in brief: as §1

| Compound | Oral diuretic activity |
| --- | --- |
| O=C(O)COc1ccc2c(-c3ccccc3)noc2c1Cl | 0.8 m equiv [Na+] 5hr-1kg-1 |
| O=C(O)COc1ccc2c(-c3cc(F)ccc3F)noc2c1Cl | 2.2 m equiv [Na+] 5hr-1kg-1 |
| O=C(O)COc1ccc2c(-c3ccoc3)noc2c1Cl | 0.6 m equiv [Na+] 5hr-1kg-1 |
| Cc1ccc(-c2noc3c(Cl)c(OCC(=O)O)ccc23)o1 | 0.3 m equiv [Na+] 5hr-1kg-1 |
| O=C(O)COc1ccc2c(-c3ccc4ccccc4c3)noc2c1Cl | 1.2 m equiv [Na+] 5hr-1kg-1 |
| O=C(O)COc1ccc(-c2noc3ccccc23)c(Cl)c1Cl | 0.33 m equiv [Na+] 5hr-1kg-1 |
| O=C(O)COc1ccc2c(-c3ccc(Cl)c(Cl)c3)noc2c1Cl | 0.6 m equiv [Na+] 5hr-1kg-1 |
| O=C(O)COc1ccc2c(-c3ccccc3Cl)noc2c1Cl | 0.6 m equiv [Na+] 5hr-1kg-1 |
| O=C(O)COc1ccc2c(-c3ccccc3F)noc2c1I | 0.07 m equiv [Na+] 5hr-1kg-1 |
| O=C(O)COc1ccc2c(-c3ccc(Cl)cc3F)noc2c1Cl | 1.8 m equiv [Na+] 5hr-1kg-1 |
| O=C(O)COc1c(Cl)c(Cl)c2c(-c3ccccc3F)noc2c1Cl | 0.53 m equiv [Na+] 5hr-1kg-1 |
| O=C(O)COc1cc2onc(-c3ccccc3F)c2cc1Br | 0.47 m equiv [Na+] 5hr-1kg-1 |

system: Canis familiaris; experiment: Diuretic activity was measured after oral administration in conscious water loaded dogs at 20 mg/kg after 1 hr; type: functional, Canis lupus familiaris, Urine
Method in brief: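 Male mongrel dogs (20–25 kg) were given 20 mL/kg tap water by gavage about 15 h before drug, with water ad libitum overnight. On the test day they received 4 mL/kg tap water hourly for 7 h, and the bladder was emptied at each interval. Drug was gavaged in the 4 mL/kg water load after the third urine sample, with Tween 80 added when it was poorly soluble. Urinary Na+ was measured by flame photometry as the mean excretory rate (μequiv/kg) per interval per animal. Each dog was its own control, using the hour before dosing.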

| Compound | Oral diuretic activity |
| --- | --- |
| O=C(O)COc1ccc2c(-c3ccccc3)noc2c1Cl | 47.5 u equiv of [Na+] kg-1 hr-1 |
| O=C(O)COc1ccc2c(-c3cc(F)ccc3F)noc2c1Cl | 926.2 u equiv of [Na+] kg-1 hr-1 |
| Cc1cccc(-c2noc3c(Cl)c(OCC(=O)O)ccc23)c1C | 219.9 u equiv of [Na+] kg-1 hr-1 |
| O=C(O)COc1ccc2c(-c3ccoc3)noc2c1Cl | 293 u equiv of [Na+] kg-1 hr-1 |
| Cc1ccc(-c2noc3c(Cl)c(OCC(=O)O)ccc23)o1 | 37.4 u equiv of [Na+] kg-1 hr-1 |
| O=C(O)COc1ccc2c(-c3ccco3)noc2c1Cl | 199 u equiv of [Na+] kg-1 hr-1 |
| O=C(O)COc1ccc2c(-c3ccc4ccccc4c3)noc2c1Cl | 53.3 u equiv of [Na+] kg-1 hr-1 |
| O=C(O)COc1ccc(-c2noc3ccccc23)c(Cl)c1Cl | 81.6 u equiv of [Na+] kg-1 hr-1 |
| O=C(O)COc1ccc2c(-c3ccc(Cl)c(Cl)c3)noc2c1Cl | 101.6 u equiv of [Na+] kg-1 hr-1 |
| CCOC(=O)COc1ccc2c(-c3ccccc3F)noc2c1Cl | 39.1 u equiv of [Na+] kg-1 hr-1 |
| O=C(O)COc1ccc2c(-c3ccccc3Cl)noc2c1Cl | 48.2 u equiv of [Na+] kg-1 hr-1 |
| O=C(O)COc1ccc2c(-c3ccccc3F)noc2c1I | 617.3 u equiv of [Na+] kg-1 hr-1 |
| O=C(O)COc1ccc2c(-c3ccc(Cl)cc3F)noc2c1Cl | 156.2 u equiv of [Na+] kg-1 hr-1 |
| O=C(O)COc1ccc2c(-c3cccc(F)c3F)noc2c1Cl | 80 u equiv of [Na+] kg-1 hr-1 |
| O=C(O)COc1c(Cl)cc2c(-c3ccccc3F)noc2c1Cl | 85.7 u equiv of [Na+] kg-1 hr-1 |
| O=C(O)COc1c(Cl)c(Cl)c2c(-c3ccccc3F)noc2c1Cl | 109 u equiv of [Na+] kg-1 hr-1 |
| O=C(O)COc1ccc2c(-c3ccccc3F)noc2c1 | 33.6 u equiv of [Na+] kg-1 hr-1 |
| Cc1ccc(-c2noc3c(Cl)c(OCC(=O)O)ccc23)s1 | 122.4 u equiv of [Na+] kg-1 hr-1 |
| Cc1ccsc1-c1noc2c(Cl)c(OCC(=O)O)ccc12 | 97.7 u equiv of [Na+] kg-1 hr-1 |
